Reference: paper PMC10975593 (ACS Omega, 2024)
Like-named read-outs stand apart in the source and are kept apart here.

How the values were obtained:
COLO 205 = assay: NCI 60-cell line screen; format: cell-based, human
MDA-MB-468 = assay: NCI 60-cell line screen; format: cell-based, human
HL-60(TB) [1] = conditions: leukemia
HCT-116 = assay: NCI 60-cell line screen; format: cell-based, human
HCT-15 = assay: NCI 60-cell line screen; format: cell-based, human
NCI-H23 = assay: NCI 60-cell line screen; format: cell-based, human
HT29 = assay: NCI 60-cell line screen; format: cell-based, human
UACC-62 = assay: NCI 60-cell line screen; format: cell-based, human
Procedure, shortened: (§1)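 Test compounds were submitted to the National Cancer Institute and run under NCI's standard 60-cell-line protocols. Read-outs were taken from percent-growth versus log-concentration curves.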

T-47D = assay: NCI 60-cell line screen; format: cell-based, human
Procedure, shortened: as §1

UACC-257 = assay: NCI 60-cell line screen; format: cell-based, human
Procedure, shortened: as §1

A549/ATCC = assay: NCI 60-cell line screen; format: cell-based, human
HL-60(TB) [2] = assay: cells; conditions: Homo sapiens
HS 578T = assay: NCI 60-cell line screen; format: cell-based, human
MOLT-4 = assay: NCI 60-cell line screen; format: cell-based, human
U251 = assay: NCI 60-cell line screen; format: cell-based, human
Procedure, shortened: as §1

NCI-H460 = assay: NCI 60-cell line screen; format: cell-based, human
SF-539 = assay: NCI 60-cell line screen; format: cell-based, human
Procedure, shortened: as §1

LOX IMVI = assay: NCI 60-cell line screen; format: cell-based, human
PC-3 = assay: NCI 60-cell line screen; format: cell-based, human
Procedure, shortened: as §1

EKVX = assay: NCI 60-cell line screen; format: cell-based, human
SK-MEL-5 = assay: NCI 60-cell line screen; format: cell-based, human
Procedure, shortened: as §1

PI3Kγ enzyme = PI3Kγ enzyme (Homo sapiens, UniProt P48736); assay: Adapta universal kinase assay, anti-PI3Kγ activity; format: biochemical
PI3Kγ enzyme, sequence (P48736 whole entry): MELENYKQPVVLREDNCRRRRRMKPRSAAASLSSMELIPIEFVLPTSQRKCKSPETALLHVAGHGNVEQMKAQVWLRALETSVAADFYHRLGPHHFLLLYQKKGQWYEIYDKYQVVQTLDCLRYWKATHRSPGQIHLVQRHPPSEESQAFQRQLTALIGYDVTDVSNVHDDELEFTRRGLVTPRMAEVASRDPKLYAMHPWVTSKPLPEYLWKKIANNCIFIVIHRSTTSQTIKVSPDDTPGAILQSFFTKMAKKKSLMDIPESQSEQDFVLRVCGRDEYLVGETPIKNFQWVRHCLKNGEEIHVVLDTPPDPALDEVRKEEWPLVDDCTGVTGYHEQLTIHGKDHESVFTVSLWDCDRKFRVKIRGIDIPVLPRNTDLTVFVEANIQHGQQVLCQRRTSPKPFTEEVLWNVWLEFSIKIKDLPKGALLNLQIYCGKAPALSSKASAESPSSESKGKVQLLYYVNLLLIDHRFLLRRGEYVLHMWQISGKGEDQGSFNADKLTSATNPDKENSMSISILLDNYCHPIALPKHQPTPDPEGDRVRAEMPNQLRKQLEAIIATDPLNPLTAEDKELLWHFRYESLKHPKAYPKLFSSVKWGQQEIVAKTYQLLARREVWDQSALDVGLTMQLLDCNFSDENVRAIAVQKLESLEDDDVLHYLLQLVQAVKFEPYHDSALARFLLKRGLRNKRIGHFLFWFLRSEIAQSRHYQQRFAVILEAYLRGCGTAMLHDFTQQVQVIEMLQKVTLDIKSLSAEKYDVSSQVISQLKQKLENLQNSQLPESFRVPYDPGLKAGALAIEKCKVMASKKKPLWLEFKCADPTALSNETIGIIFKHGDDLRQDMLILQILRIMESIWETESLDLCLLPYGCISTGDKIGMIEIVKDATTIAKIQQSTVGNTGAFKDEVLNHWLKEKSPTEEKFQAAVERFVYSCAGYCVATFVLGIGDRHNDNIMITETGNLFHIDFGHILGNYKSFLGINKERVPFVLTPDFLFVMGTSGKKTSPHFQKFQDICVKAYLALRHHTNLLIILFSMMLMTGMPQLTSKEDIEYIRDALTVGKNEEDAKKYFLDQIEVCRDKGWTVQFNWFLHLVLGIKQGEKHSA
Procedure, shortened: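 Adapta ADP-detection TR-FRET immunoassay with test compound at 100 μM. The kinase reaction runs 60 min. It is then stopped by a detection solution of EDTA, europium-labelled anti-ADP antibody and Alexa Fluor 647-labelled ADP tracer. ADP formed displaces the tracer and lowers the TR-FRET signal. ADP formation is calculated from the emission ratio.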

MDA-MB-435 = assay: NCI 60-cell line screen; format: cell-based, human
M14 = assay: NCI 60-cell line screen; format: cell-based, human
NCI/ADR-RES = assay: NCI 60-cell line screen; format: cell-based, human

O=C(CN1CCN(CC(=O)Nc2nc3ccccc3s2)CC1)Nc1ccc([N+](=O)[O-])cc1 [OMS14, N-(benzo[d]thiazol-2-yl)-2-(4-(2-((4-nitrophenyl)amino)-2-oxoethyl)piperazin-1-yl)acetamide]
TGI (COLO 205; COLO 205, colon cancer): 2.2 µM
GI50 (COLO 205; Homo sapiens, COLO 205): 1000 nM
IC50 (COLO 205; Homo sapiens, COLO 205): 1700 nM
CC50 (COLO 205; Homo sapiens, COLO 205, read-out: LC50): 5 µM
GI50 (MDA-MB-468; Homo sapiens, MDA-MB-468): 1500 nM
IC50 (MDA-MB-468; Homo sapiens, MDA-MB-468): 3.2 µM
CC50 (MDA-MB-468; Homo sapiens, MDA-MB-468, read-out: LC50): 7.1 µM
TGI (MDA-MB-468; MDA-MB-468, breast cancer): 3.2 µM
TGI (HL-60(TB) [1]): 7.6 µM
TGI (HCT-116; HCT-116, colon cancer): 10.5 µM
GI50 (HCT-116; Homo sapiens, HCT-116): 700 nM
IC50 (HCT-116; Homo sapiens, HCT-116): 800 nM
CC50 (HCT-116; Homo sapiens, HCT-116, read-out: LC50): 52.5 µM
TGI (HCT-15; HCT-15, colon cancer): 3.7 µM
GI50 (HCT-15; Homo sapiens, HCT-15): 1700 nM
IC50 (HCT-15; Homo sapiens, HCT-15): 2800 nM
CC50 (HCT-15; Homo sapiens, HCT-15, read-out: LC50): 7.9 µM
GI50 (NCI-H23; Homo sapiens, NCI-H23): 1600 nM
IC50 (NCI-H23; Homo sapiens, NCI-H23): 3.2 µM
CC50 (NCI-H23; Homo sapiens, NCI-H23, read-out: LC50): 8.9 µM
TGI (NCI-H23; NCI-H23, non-small cell lung cancer): 3.8 µM
TGI (HT29; HT29, colon cancer): 3.6 µM
GI50 (HT29; Homo sapiens, HT-29): 1300 nM
IC50 (HT29; Homo sapiens, HT-29): 2100 nM
CC50 (HT29; Homo sapiens, HT-29, read-out: LC50): 10.2 µM
GI50 (UACC-62; Homo sapiens, UACC-62): 1700 nM
IC50 (UACC-62; Homo sapiens, UACC-62): 3.1 µM
CC50 (UACC-62; Homo sapiens, UACC-62, read-out: LC50): 6.9 µM
TGI (UACC-62; UACC-62, melanoma): 3.5 µM
GI50 (T-47D; Homo sapiens, T47D): 2200 nM
IC50 (T-47D; Homo sapiens, T47D): 5.6 µM
CC50 (T-47D; Homo sapiens, T47D, read-out: LC50): > 100 µM
TGI (T-47D; T-47D, breast cancer): 5.8 µM
GI50 (UACC-257; Homo sapiens, UACC-257): 2100 nM
IC50 (UACC-257; Homo sapiens, UACC-257): 4.2 µM
CC50 (UACC-257; Homo sapiens, UACC-257, read-out: LC50): 11.7 µM
TGI (UACC-257; UACC-257, melanoma): 4.7 µM
TGI (A549/ATCC; A549/ATCC, non-small cell lung cancer): 4.6 µM
GI50 (A549/ATCC; Homo sapiens, A549): 1900 nM
IC50 (A549/ATCC; Homo sapiens, A549): 3.2 µM
CC50 (A549/ATCC; Homo sapiens, A549, read-out: LC50): > 100 µM
GI50 (HL-60(TB) [2]; HL-60): 2500 nM
IC50 (HL-60(TB) [2]; HL-60): 4.4 µM
CC50 (HL-60(TB) [2]; HL-60, read-out: LC50): 81.3 µM
TGI (HS 578T; HS 578T, breast cancer): 8.5 µM
GI50 (HS 578T; Homo sapiens, Hs-578T): 2400 nM
IC50 (HS 578T; Homo sapiens, Hs-578T): 8.9 µM
CC50 (HS 578T; Homo sapiens, Hs-578T, read-out: LC50): > 100 µM
GI50 (MOLT-4; Homo sapiens, MOLT-4): 1100 nM
IC50 (MOLT-4; Homo sapiens, MOLT-4): 2500 nM
CC50 (MOLT-4; Homo sapiens, MOLT-4, read-out: LC50): > 100 µM
TGI (MOLT-4; MOLT-4, leukemia): 9.5 µM
GI50 (U251; Homo sapiens, U-251): 2600 nM
IC50 (U251; Homo sapiens, U-251): 3.5 µM
CC50 (U251; Homo sapiens, U-251, read-out: LC50): 50.1 µM
TGI (U251; U251, CNS cancer): 11.0 µM
GI50 (NCI-H460; Homo sapiens, NCI-H460): 1300 nM
IC50 (NCI-H460; Homo sapiens, NCI-H460): 1800 nM
CC50 (NCI-H460; Homo sapiens, NCI-H460, read-out: LC50): 21.9 µM
TGI (NCI-H460; NCI-H460, non-small cell lung cancer): 4.1 µM
GI50 (SF-539; Homo sapiens, SF-539): 2000 nM
IC50 (SF-539; Homo sapiens, SF-539): 4.3 µM
CC50 (SF-539; Homo sapiens, SF-539, read-out: LC50): 20 µM
TGI (SF-539; SF-539, CNS cancer): 5.5 µM
GI50 (LOX IMVI; Homo sapiens): 1600 nM
IC50 (LOX IMVI; Homo sapiens): 2800 nM
CC50 (LOX IMVI; Homo sapiens, read-out: LC50): 6.2 µM
TGI (LOX IMVI; melanoma): 3.2 µM
GI50 (PC-3; Homo sapiens, PC-3): 3000 nM
IC50 (PC-3; Homo sapiens, PC-3): 4.4 µM
CC50 (PC-3; Homo sapiens, PC-3, read-out: LC50): > 100 µM
TGI (PC-3; PC-3, prostate cancer): 20.9 µM
GI50 (EKVX; Homo sapiens): 2000 nM
IC50 (EKVX; Homo sapiens): 3.8 µM
CC50 (EKVX; Homo sapiens, read-out: LC50): 27.5 µM
TGI (EKVX; non-small cell lung cancer): 4.9 µM
GI50 (SK-MEL-5; Homo sapiens, SK-MEL-5): 1700 nM
IC50 (SK-MEL-5; Homo sapiens, SK-MEL-5): 3.2 µM
CC50 (SK-MEL-5; Homo sapiens, SK-MEL-5, read-out: LC50): 6.3 µM
TGI (SK-MEL-5; SK-MEL-5, melanoma): 3.3 µM
inhibition at 100 µM (PI3Kγ enzyme; read-out: % of inhibition (mean) against PI3Kγ enzyme): 19%
inhibition at 100 µM (PI3Kγ enzyme; read-out: % of inhibition against PI3Kγ enzyme, point 1): 15%
inhibition at 100 µM (PI3Kγ enzyme; read-out: % of inhibition against PI3Kγ enzyme, point 2): 24%
GI50 (MDA-MB-435; Homo sapiens, MDA-MB-435): 1800 nM
IC50 (MDA-MB-435; Homo sapiens, MDA-MB-435): 3000 nM
CC50 (MDA-MB-435; Homo sapiens, MDA-MB-435, read-out: LC50): 15.1 µM
TGI (MDA-MB-435; MDA-MB-435, melanoma): 4.6 µM
GI50 (M14; Homo sapiens, M14): 1700 nM
IC50 (M14; Homo sapiens, M14): 3000 nM
CC50 (M14; Homo sapiens, M14, read-out: LC50): 8.3 µM
TGI (M14; M14, melanoma): 3.8 µM
GI50 (NCI/ADR-RES; Homo sapiens): 1300 nM
IC50 (NCI/ADR-RES; Homo sapiens): 2400 nM
CC50 (NCI/ADR-RES; Homo sapiens, read-out: LC50): 7.8 µM
TGI (NCI/ADR-RES; ovarian cancer): 3.2 µM
